Results taken from ChEMBL document CHEMBL5131470, “Structure-activity and structure-property relationship studies of spirocyclic chromanes with antimalarial activity” (Bioorg Med Chem, 2022).
Values after ≈ are worked out from the molar mass of the structure shown.

What was measured:
[1] = Aqueous solubility of the compound at pH 2 by HPLC analysis; format: physicochemical; details: aqueous solution
How it was run: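 Aqueous solubility was measured at pH 2.0 with an in-house HPLC assay. Values are reported as bins: ≤10 μM, 10–20 μM, 20–40 μM, 40–80 μM and ≥80 μM.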

[2] = Cytotoxicity against human HepG2 cells assessed as reduction in cell viability incubated for 48 hrs by MTS assay; format: toxicity, cell-based
How it was run: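 HepG2 human hepatoma cells were seeded at 2,500 cells/well in 384-well plates and incubated 24 h. Serial compound dilutions (0–40 μM range) were added, then cells were incubated a further 48 h.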

[3] = Selectivity index, ratio of EC50 for cytotoxicity against human HepG2 cells to EC50 for antimalarial activity against chloroquine-resistant Plasmodium falciparum Dd2; format: toxicity, cell-based; details: read-out: Ratio EC50
How it was run: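 Human HepG2 hepatoma cells were seeded at 2,500 cells/well and grown 24 h. Serial dilutions of compound (0–40 μM) were then added for another 48 h. […] SI = EC50(HepG2)/EC50(Dd2).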

Plasmodium falciparum [4] = assay: Antimalarial activity against chloroquine-resistant Plasmodium falciparum Dd2 assessed as inhibition of parasite growth incubated for 72 hrs by SYBR green I-based DNA quantification assay; format: functional, organism-based; details: Dd2, 72 h
[5] = Octanol-water distribution coefficient, logD of the compound at pH 7.4 by HPLC-based analysis; format: physicochemical
[6] = Aqueous solubility of the compound at pH 6.5; details: aqueous solution
[7] = Octanol-water distribution coefficient, logD of the compound at pH 3 by HPLC-based analysis; format: physicochemical
Plasmodium falciparum [8] = assay: Antiplasmodial activity against artemisinin-resistant Plasmodium falciparum ARC08-022 assessed as inhibition of parasite growth incubated for 48 hrs by time zero-[3H]hypoxanthine incorporation assay; format: functional, organism-based
Plasmodium falciparum [9] = assay: Antiplasmodial activity against chloroquine-sensitive Plasmodium falciparum D6 assessed as inhibition of parasite growth incubated for 48 hrs by time zero-[3H]hypoxanthine incorporation assay; format: functional, organism-based

Row | SMILES | solubility [1] | EC50 at 48 h [2] | selectivity ratio [3] | EC50 (Plasmodium falciparum [4]) | logD [5] | solubility [6] | logD [7] | EC50 (Plasmodium falciparum [8]) | EC50 (Plasmodium falciparum [9])
1 | c1ccc2c3c(ccc2c1)CCC1(CCN(CCC2CCCCC2)CC1)O3 | 40 µM (≈ 14.5 µg/mL) | 2 µM | 1.1 | 1.47 µM | 4.74 | – | – | – | –
2 | OC1C[C@]2(CCCN(CCc3ccc(F)c(F)c3)C2)Oc2c1ccc1ccccc21 (stereo not given in full) | – | 6 µM | 1.9 | > 2.5 µM | – | – | – | – | –
3 | O=C1CC2(CCN(CC(O)c3ccc(Cl)c(Cl)c3)CC2)Oc2c1ccc1ccccc21 (stereo not given) | – | – | – | > 2.5 µM | – | – | – | – | –
4 | O=C(CN1CCC2(CCc3ccc4ccccc4c3O2)CC1)c1ccc(F)c(F)c1 | 20 µM (≈ 8.15 µg/mL) | > 20 µM | – | > 2.5 µM | – | 20 µM (≈ 8.15 µg/mL) | – | – | –
5 | O=C1CC2(CCN(CCc3ccccc3)CC2)Oc2c1ccc1ccccc21 | – | 8 µM | 14 | 0.53 µM | – | – | – | – | –
6 | O=C(CN1CCC2(CC1)CC(=O)c1ccc3ccccc3c1O2)c1ccc(F)c(F)c1 | 40 µM (≈ 16.9 µg/mL) | 4 µM | 2.7 | 1.3 µM | 1.82 | 40 µM (≈ 16.9 µg/mL) | 1.52 | – | –
7 | O=C1CC2(CCN(Cc3ccccc3)CC2)Oc2c1ccc1ccccc21 | – | 11 µM | 4 | > 2.5 µM | – | – | – | – | –
8 | CCN1CCC2(CCc3ccc4c(c3O2)CCCC4)CC1 | – | 5 µM | < 1 | > 2.5 µM | – | – | – | – | –
9 | CCN1CCC[C@]2(CC(O)c3ccc4ccccc4c3O2)C1 (stereo not given in full) | – | > 20 µM | > 7.6 | > 2.5 µM | – | – | – | – | –
10 | OC1CC2(CCN(CCCc3ccccc3)CC2)Oc2c1ccc1ccccc21 (stereo not given) | – | 1 µM | 2 | 0.65 µM | – | – | – | – | –
11 | c1ccc(CCN2CCC3(CCc4ccc5ccccc5c4O3)CC2)cc1 | – | > 20 µM | > 9.6 | 2.06 µM | – | – | – | – | –
12 | CCN1CCC[C@@]2(CC(=O)c3ccc4ccccc4c3O2)C1 | – | 8 µM | < 1.6 | > 2.5 µM | – | – | – | – | –
13 | O[C@@H](CN1CCC2(CC1)C[C@H](O)c1ccc3ccccc3c1O2)c1ccc(F)c(F)c1 | – | > 20 µM | > 15 | 1.29 µM | – | – | – | – | –
14 | CCN1CCC2(CC1)CC(O)c1ccc3ccccc3c1O2 (stereo not given) | 20 µM (≈ 5.95 µg/mL) | 16 µM | 3.2 | > 2.5 µM | 1.88 | 20 µM (≈ 5.95 µg/mL) | 1.51 | – | –
15 | O=C1CC2(CCN(CCc3ccc(F)c(F)c3)CC2)Oc2c1ccc1ccccc21 | ≥ 80 µM | > 20 µM | 4 | > 2.5 µM | 3.81 | 10 µM (≈ 4.07 µg/mL) | 2.56 | 0.86 µM | 0.26 µM
16 | O=C1C[C@@]2(CCCNC2)Oc2c1ccc1ccccc21 | – | 5 µM | 9 | 0.63 µM | – | – | – | – | –
17 | C1=CC2(CCNCC2)Oc2c1ccc1ccccc21 | – | > 20 µM | > 45.6 | 0.49 µM | – | – | – | – | –
18 | CCN1CCC[C@@]2(CC(O)c3ccc4ccccc4c3O2)C1 (stereo not given in full) | – | > 20 µM | > 28.8 | 0.63 µM | – | – | – | – | –
19 | OC1CC2(CCNCC2)Oc2c1ccc1ccccc21 (stereo not given) | 40 µM (≈ 10.8 µg/mL) | > 20 µM | > 54.5 | 0.51 µM | 2.46 | ≤ 10 µM | 2.04 | – | –
20 | O[C@@H]1CC2(CCN(C[C@H](O)c3ccc(F)c(F)c3)CC2)Oc2c1ccc1ccccc21 | – | 17 µM | 16 | 1.06 µM | – | – | – | – | –
21 | OC1CC2(CCN(CCc3ccc(F)c(F)c3)CC2)Oc2c1ccc1ccccc21 (stereo not given) | ≥ 80 µM | > 20 µM | > 32.5 | 0.53 µM | 3.15 | ≥ 80 µM | 2.62 | – | –
22 | OC1CC2(CCN(Cc3ccccc3)CC2)Oc2c1ccc1ccccc21 (stereo not given) | – | 6 µM | 5.7 | 0.93 µM | – | – | – | – | –
23 | CCN1CCC2(C=Cc3ccc4ccccc4c3O2)CC1 | – | 12 µM | 9.7 | 1.14 µM | – | – | – | – | –
24 | Fc1ccc(CCN2CCC3(CCc4ccc5c(c4O3)CCCC5)CC2)cc1F | – | > 20 µM | 4 | > 2.5 µM | – | – | – | – | –
25 | Fc1ccc(CCN2CCC3(CCc4ccc5ccccc5c4O3)CC2)cc1F | 20 µM (≈ 7.87 µg/mL) | > 20 µM | 4 | 1.91 µM | 4.51 | – | 3.29 | – | –
26 | O=C1CC2(CCN(CCc3ccc(Cl)c(Cl)c3)CC2)Oc2c1ccc1ccccc21 | – | – | – | > 2.5 µM | – | – | – | – | –

Row | SMILES | solubility [1] | EC50 at 48 h [2] | selectivity ratio [3] | EC50 (Plasmodium falciparum [4]) | logD [5] | solubility [6] | logD [7] | EC50 (Plasmodium falciparum [8]) | EC50 (Plasmodium falciparum [9])
27 | O=C(Cc1ccc(F)c(F)c1)N1CCC2(CCc3ccc4ccccc4c3O2)CC1 | – | 5 µM | < 1 | > 2.5 µM | 4.04 | – | 4.02 | – | –
28 | O=C1CC2(CCN(CCC3CCCCC3)CC2)Oc2c1ccc1ccccc21 | 20 µM (≈ 7.55 µg/mL) | 16 µM | 31.2 | 0.71 µM | 4.5 | 10 µM (≈ 3.78 µg/mL) | 2.99 | – | –
29 | CCN1CCC2(CCc3ccc4ccccc4c3O2)CC1 | ≤ 10 µM | > 20 µM | > 52.1 | 0.55 µM | 2.88 | ≤ 10 µM | 2.17 | – | –
30 | CCN1CCC2(CC1)CC(=O)c1ccc3ccccc3c1O2 | ≥ 80 µM | 18 µM | 4.7 | > 2.5 µM | 2.19 | ≥ 80 µM | 1.65 | – | –
31 | OC1CC2(CCN(CCc3ccccc3)CC2)Oc2c1ccc1ccccc21 (stereo not given) | – | > 20 µM | > 68.9 | 0.32 µM | – | – | – | – | –
32 | c1ccc(CCCN2CCC3(CCc4ccc5ccccc5c4O3)CC2)cc1 | – | > 20 µM | > 45.6 | 1.41 µM | – | – | – | – | –
33 | O=C1C[C@@]2(CCCN(CCc3ccc(F)c(F)c3)C2)Oc2c1ccc1ccccc21 | – | 14 µM | 34.2 | 0.33 µM | – | – | – | – | –
34 | c1cc2c(c3c1CCCC3)OC1(CCNCC1)CC2 | – | > 20 µM | 4 | > 2.5 µM | – | – | – | – | –
35 | O=C1CC2(CCN(CC(O)c3ccc(F)c(F)c3)CC2)Oc2c1ccc1ccccc21 (stereo not given) | ≥ 80 µM | > 20 µM | > 6.1 | 0.85 µM | 4.51 | ≤ 10 µM | 2.79 | – | –
36 | Fc1ccc(CCN2CCC3(C=Cc4ccc5ccccc5c4O3)CC2)cc1F | – | 13 µM | 7.2 | 1.98 µM | – | – | – | – | –
37 | c1ccc(CN2CCC3(CCc4ccc5ccccc5c4O3)CC2)cc1 | – | > 20 µM | 4 | > 2.5 µM | – | – | – | – | –
38 | OC(CN1CCC2(CC1)CC(O)c1ccc3ccccc3c1O2)c1ccc(Cl)c(Cl)c1 (stereo not given) | – | – | – | 1.84 µM | – | – | – | – | –
39 | O[C@H](CN1CCC2(CC1)C[C@H](O)c1ccc3ccccc3c1O2)c1ccc(F)c(F)c1 | – | > 20 µM | 11 | 1.79 µM | – | – | – | – | –
40 | O=C1CC2(CCN(C(=O)Cc3ccc(F)c(F)c3)CC2)Oc2c1ccc1ccccc21 | – | 18 µM | < 3.6 | > 2.5 µM | 4.03 | ≤ 10 µM | 4 | – | –
41 | OC1C[C@@]2(CCCN(CCc3ccc(F)c(F)c3)C2)Oc2c1ccc1ccccc21 (stereo not given in full) | – | > 20 µM | > 34.5 | 0.61 µM | – | – | – | – | –
42 | CCN1CCC[C@]2(CC(=O)c3ccc4ccccc4c3O2)C1 | – | 5 µM | 1.3 | > 2.5 µM | – | – | – | – | –
43 | OC1CC2(CCN(CCc3ccc(Cl)c(Cl)c3)CC2)Oc2c1ccc1ccccc21 (stereo not given) | – | – | – | 2.1 µM | – | – | – | 2.01 µM | 1.32 µM
44 | O=C1CC2(CCNCC2)Oc2c1ccc1ccccc21 | ≥ 80 µM | 7 µM | 3.2 | 2.27 µM | 1.78 | ≥ 80 µM | 1.48 | – | –
45 | O=C(Cc1ccc(F)c(F)c1)N1CCC2(CC1)CC(O)c1ccc3ccccc3c1O2 (stereo not given) | – | 5 µM | < 1 | > 2.5 µM | 2.46 | – | 2.04 | – | –
46 | O=C(CN1CCC2(CC1)CC(O)c1ccc3ccccc3c1O2)c1ccc(F)c(F)c1 (stereo not given) | 20 µM (≈ 8.47 µg/mL) | 33 µM | < 6.7 | > 2.5 µM | 0.89 | 20 µM (≈ 8.47 µg/mL) | 1.53 | – | –
47 | O=C1C[C@]2(CCCN(CCc3ccc(F)c(F)c3)C2)Oc2c1ccc1ccccc21 | – | 10 µM | 5.8 | 1.84 µM | – | – | – | – | –
48 | O=C1C[C@]2(CCCNC2)Oc2c1ccc1ccccc21 | – | 4 µM | 2.4 | 1.2 µM | – | – | – | – | –
49 | c1ccc2c3c(ccc2c1)CCC1(CCNCC1)O3 | 40 µM (≈ 10.1 µg/mL) | > 20 µM | 4 | > 2.5 µM | 2.33 | 20 µM (≈ 5.07 µg/mL) | 1.97 | – | –
50 | O=C1CC2(CCN(CCCc3ccccc3)CC2)Oc2c1ccc1ccccc21 | – | > 20 µM | > 36.5 | 0.48 µM | – | – | – | – | –
51 | O[C@H](CN1CCC2(CC1)C[C@@H](O)c1ccc3ccccc3c1O2)c1ccc(F)c(F)c1 | – | 17 µM | < 7 | > 2.5 µM | – | – | – | – | –
